Consider 9 compounds from ChEMBL document CHEMBL3421564, “Synthesis and biological evaluation of indolyl-pyridinyl-propenones having either methuosis or microtubule disruption activity” (2015).

In test [1] the target is T1, Tubulin (Homo sapiens) (UniProt P68371+Q9H4B7+P0DPH7+P68366+Q13509+Q71U36+P04350+Q3ZCM7+P07437+P68363+Q9BQE3+Q6PEY2+Q13885+Q9BVA1+Q9BUF5). Kind of test: Inhibition of tubulin polymerization in human U251 cells at 3 uM after 4 hrs by immunoblot analysis. The test is classed as cell-based. Conditions: U-251. In a few lines:
(§1)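 Seeded at 1.4 × 10^6 cells per 10 cm dish and treated one day later for 4 h, DMSO control. Cells scraped into 37 °C lysis buffer (100 mM PIPES pH 6.9, 5 mM MgCl2, 1 mM EGTA, 30% glycerol, detergents, 2 mM GTP, protease inhibitors) and spun at 100000g for 1 h at 37 °C. Pellet (polymer) and supernatant tubulin measured by anti-α-tubulin immunoblot with chemiluminescence. Polymer fraction expressed as % of DMSO control; mean ± S.D. of three experiments, two-tailed t test.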

The target of test [2] is T1, Tubulin (Homo sapiens). Nature of the test: Inhibition of tubulin polymerization in human U251 cells at 0.1 uM after 4 hrs by immunoblot analysis. The format is cell-based. Conditions: U-251. In a few lines:
as §1
A general note: Immunoblotting shows a protein as a band on a membrane.

For test [3], the system named is U-251. Kind of test: Growth inhibition of human U251 cells at 10 uM after 24 hrs sulphorhodomine B colorimetric assay. The test is classed as functional, cell-based.
Test [4] concerns U-251. Kind of test: Induction of methuosis in human U251 cells assessed as small cytoplasmic vacuolization and extensive blebbing of the plasma membrane at 2.5 uM after 4 hrs by phase contrast microscopy.
For test [5], the system named is U-251. Nature of the test: Induction of methuosis in human U251 cells assessed as cytoplasmic vacuolization at 2.5 uM up to 48 hrs by phase contrast microscopy. The test is classed as functional, cell-based. The gist of the method:
(§2)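 Live U251 cells seeded at 10^5 per 35 mm dish; fresh medium with compound added after 1 day, DMSO vehicle control. Phase-contrast images taken at set intervals after drug addition (4 h to 48 h). Vacuolization, blebbing, rounding and detachment scored by eye.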

Test [6] relates to U-251. Nature of the test: Induction of methuosis in human U251 cells assessed as cytoplasmic vacuolization at 2.5 uM within 4 hrs by phase contrast microscopy. The format is functional, cell-based. The gist of the method: as §2

The source made the active and inactive calls. The rule behind the calls is not given here.

For `CCOC(=O)c1[nH]c2ccc(OC)cc2c1/C=C/C(=O)c1ccncc1`, the inhibition entry on Tubulin (Homo sapiens) [1] is “Active”. In addition, at Tubulin (Homo sapiens) [2], the inhibition entry was “inactive”.
In the case of `COc1ccc2[nH]c(C(=O)O)c(/C=C/C(=O)c3ccncc3)c2c1`, the “growth inhibition (GI)” value in the test with U-251 [3] is “inactive”. The outcome in the test with U-251 [4] was Active.
For `CCCOC(=O)c1[nH]c2ccc(OC)cc2c1/C=C/C(=O)c1ccncc1`, the inhibition result on Tubulin (Homo sapiens) [1] was “Active”. The inhibition result at Tubulin (Homo sapiens) [2] was “inactive”.
In the case of `COc1ccc2[nH]c(C(F)(F)F)c(/C=C/C(=O)c3ccncc3)c2c1`, the inhibition entry at Tubulin (Homo sapiens) [1] was “Active”. Further, at Tubulin (Homo sapiens) [2], the inhibition result was “inactive”.
On to `CCCOc1ccc2[nH]c(C)c(/C=C/C(=O)c3ccncc3)c2c1`, for which the inhibition result on Tubulin (Homo sapiens) [2] is “inactive”.
Turning to `CCCCOc1ccc2[nH]c(C)c(/C=C/C(=O)c3ccncc3)c2c1`, the “growth inhibition (GI)” value in the test with U-251 [3] was “inactive”. Besides, the outcome in the test on U-251 [5] was Active.
Consider `COc1ccc2[nH]c(C)c(/C=C/C(=O)c3ccncc3)c2c1`, for which the inhibition entry on Tubulin (Homo sapiens) [2] was “inactive”.
In the case of `NCc1ccc2[nH]cc(/C=C/C(=O)c3ccncc3)c2c1`, the “growth inhibition (GI)” value in the test with U-251 [3] was “inactive”. Besides, the outcome in the test on U-251 [5] was inactive.
As to `Cc1[nH]c2ccc(N)cc2c1/C=C/C(=O)c1ccncc1`, the “growth inhibition (GI)” value in the test on U-251 [3] was “inactive”. The outcome with U-251 [6] was inactive.
